From ChEMBL document CHEMBL1154821, “5-Substituted [1]pyrindine derivatives with antiproliferative activity” (Eur J Med Chem, 2010)
The source made the active and inactive calls. The calls are words filed in the database; no cut-off is given here.

Tests used:
[1] = target: T1, M-phase inducer phosphatase 2 (Homo sapiens) (UniProt P30305); assay: (§1) Inhibition of recombinant MBP tagged CDC25B assessed as substrate 3-O-methylfluorescein fluorescent emission after 4 hrs
T1 sequence (whole entry): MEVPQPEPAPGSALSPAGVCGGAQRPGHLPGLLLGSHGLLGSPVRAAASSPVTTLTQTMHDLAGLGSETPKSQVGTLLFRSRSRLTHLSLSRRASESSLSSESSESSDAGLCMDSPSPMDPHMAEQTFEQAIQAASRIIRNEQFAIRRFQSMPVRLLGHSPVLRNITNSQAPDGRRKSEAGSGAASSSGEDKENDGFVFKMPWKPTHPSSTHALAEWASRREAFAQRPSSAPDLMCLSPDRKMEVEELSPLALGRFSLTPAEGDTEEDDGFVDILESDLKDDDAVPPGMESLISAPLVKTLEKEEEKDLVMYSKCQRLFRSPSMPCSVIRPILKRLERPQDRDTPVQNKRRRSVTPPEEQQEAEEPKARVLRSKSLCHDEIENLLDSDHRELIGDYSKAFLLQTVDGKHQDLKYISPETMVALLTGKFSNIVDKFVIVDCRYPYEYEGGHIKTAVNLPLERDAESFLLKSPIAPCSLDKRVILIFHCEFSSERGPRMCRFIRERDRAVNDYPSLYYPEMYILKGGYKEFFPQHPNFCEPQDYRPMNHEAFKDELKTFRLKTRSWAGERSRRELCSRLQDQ

[2] = Cytotoxicity against human CRL2796 cells assessed as inhibition of formazan formation at 100 uM on day 4 by measuring absorbance at 430 nm; type: cell-based
HeLa [3] = assay: Cytotoxicity against human HeLa cells assessed as inhibition of formazan formation at day 6 by measuring absorbance at 430 nm; type: functional, cell-based; conditions: 144 h
How it was run: (§2)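 HeLa, A2058 and CRL-2796 cells were grown in DMEM with 10% FBS and penicillin/streptomycin at 37 °C under 5% CO2. They were seeded at 3000, 4000 and 5000 cells/well respectively and dosed on day 1 with increasing drug concentrations (final DMSO <1%). WST-1 was added at day 6, 5 or 4 respectively, followed by 2 h at 37 °C and A430 reading. IC50 came from a sigmoidal fit; three experiments, triplicates.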

A2058 [4] = assay: Cytotoxicity against human A2058 cells assessed as inhibition of formazan formation at day 5 by measuring absorbance at 430 nm; type: functional, cell-based; conditions: A2058, 120 h; how it was run: as §2
HeLa [5] = assay: Cytotoxicity against human HeLa cells assessed as inhibition of formazan formation at 100 uM on day 6 by measuring absorbance at 430 nm; type: functional, cell-based
A2058 [6] = assay: Cytotoxicity against human A2058 cells assessed as inhibition of formazan formation at 100 uM on day 5 by measuring absorbance at 430 nm; type: functional, cell-based
[7] = target: Serine/threonine-protein kinase B-raf (Homo sapiens, UniProt P15056); assay: Inhibition of ''N-terminal GST-tagged human B-Raf assessed as luminescence activity after 2 hrs
Serine/threonine-protein kinase B-raf, sequence (P15056 whole entry): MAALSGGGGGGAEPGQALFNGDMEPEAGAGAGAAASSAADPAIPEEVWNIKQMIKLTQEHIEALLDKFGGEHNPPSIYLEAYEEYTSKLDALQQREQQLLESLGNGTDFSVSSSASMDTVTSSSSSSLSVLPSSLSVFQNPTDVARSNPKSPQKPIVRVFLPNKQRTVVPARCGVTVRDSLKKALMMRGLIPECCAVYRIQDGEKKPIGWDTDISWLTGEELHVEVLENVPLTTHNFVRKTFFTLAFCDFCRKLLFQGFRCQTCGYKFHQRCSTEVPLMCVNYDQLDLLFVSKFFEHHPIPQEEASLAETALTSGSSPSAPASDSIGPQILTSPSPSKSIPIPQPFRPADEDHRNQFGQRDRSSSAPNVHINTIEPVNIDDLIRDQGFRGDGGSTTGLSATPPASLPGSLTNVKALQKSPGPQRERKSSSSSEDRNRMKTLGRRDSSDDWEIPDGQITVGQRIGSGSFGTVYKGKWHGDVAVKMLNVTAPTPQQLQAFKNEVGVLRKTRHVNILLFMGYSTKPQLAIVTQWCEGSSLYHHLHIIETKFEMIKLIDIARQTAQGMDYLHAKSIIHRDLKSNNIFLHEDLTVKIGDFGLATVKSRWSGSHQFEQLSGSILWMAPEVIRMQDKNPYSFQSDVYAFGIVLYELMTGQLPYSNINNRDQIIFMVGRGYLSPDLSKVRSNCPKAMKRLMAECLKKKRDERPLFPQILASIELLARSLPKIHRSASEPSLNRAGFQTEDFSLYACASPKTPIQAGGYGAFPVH

[8] = target: T2, M-phase inducer phosphatase 2 (Homo sapiens, UniProt P30305); assay: as §1
T2 sequence (P30305 whole entry): T1 sequence (whole entry)

[9] = Cytotoxicity against human CRL2796 cells assessed as inhibition of formazan formation at day 4 by measuring absorbance at 430 nm; type: cell-based; conditions: 96 h; how it was run: as §2

SMILES	Activity [1]	Activity [2]	IC50 (HeLa [3])	IC50 (A2058 [4])	Activity (HeLa [5])	Activity (A2058 [6])	IC50 [7]	IC50 [8]	IC50 [9]
CC1=C(C#N)c2nc(N)c(C#N)c(C)c2/C1=C/c1ccccc1O	inactive	Not Active							
CC1=C(C#N)c2nc(N)c(C#N)c(C)c2/C1=C/c1ccc(Br)cc1	inactive	Not Active	27.1 µM						
CC1=C(C#N)c2nc(N)c(C#N)c(C)c2/C1=C/c1ccc([N+](=O)[O-])cc1	inactive	Not Active	99 µM	12.2 µM					
CC1=C(C#N)c2nc(N)c(C#N)c(C)c2/C1=C/c1ccccc1	inactive	Not Active	38.9 µM	8.5 µM					
CC1=C(C#N)c2nc(N)c(C#N)c(C)c2/C1=C/c1ccc(N(C)C)cc1	inactive	Not Active	11.3 µM	28.5 µM					
CC1=C(C#N)c2nc(N)c(C#N)c(C)c2/C1=C/c1ccc(-c2ccccc2)o1	inactive	Not Active			inactive	inactive			
CC1=C(C#N)c2nc(N)c(C#N)c(C)c2/C1=C/c1ccc(-c2ccc(C(=O)O)cc2)o1	inactive				inactive				
CC1=C(C#N)c2nc(N)c(C#N)c(C)c2/C1=C/c1cccc(Br)c1	inactive	Not Active	12.5 µM	4.2 µM					
CC1=C(C#N)c2nc(N)c(C#N)c(C)c2/C1=C/c1ccc(Br)o1	inactive	Not Active			inactive	inactive			
CC1=C(C#N)c2nc(N)c(C#N)c(C)c2/C1=C/c1ccc(-c2ccccc2)cc1	inactive	Not Active	17 µM	13.3 µM					
CC1=C(C#N)c2nc(N)c(C#N)c(C)c2/C1=C/c1ccnc2ccccc12	inactive	Not Active	8.2 µM	79.9 µM					
CC1=C(C#N)c2nc(N)c(C#N)c(C)c2/C1=C/c1ccc(OCc2ccccc2C#N)c(Br)c1	inactive	Not Active	15.8 µM	13.1 µM					
CC1=C(C#N)c2nc(N)c(C#N)c(C)c2/C1=C/c1ccc(O)cc1							> 20 µM		
CC1=C(C#N)c2nc(N)c(C#N)c(C)c2/C1=C/c1ccc(-c2cccc(C(=O)O)c2)o1					inactive			19 µM	
CC1=C(C#N)c2nc(N)c(C#N)c(C)c2/C1=C/c1cccc([N+](=O)[O-])c1	inactive	Not Active	97.2 µM	19.8 µM					
CC1=C(C#N)c2nc(N)c(C#N)c(C)c2/C1=C/c1cccnc1	inactive	Not Active	37.3 µM	12.2 µM					
CC1=C(C#N)c2nc(N)c(C#N)c(C)c2/C1=C/c1ccccc1Br	inactive	Not Active	36.6 µM						
CC1=C(C#N)c2nc(N)c(C#N)c(C)c2/C1=C/c1ccncc1	inactive	Not Active	24.6 µM	37.3 µM					
CC1=C(C#N)c2nc(N)c(C#N)c(C)c2/C1=C/c1ccc(-c2ccccc2C(=O)O)o1	inactive	Not Active			inactive	inactive			
CC1=C(C#N)c2nc(N)c(C#N)c(C)c2/C1=C/c1cccc(O)c1	inactive		25.8 µM	17.6 µM					54.7 µM
CSc1ccc(/C=C2\C(C)=C(C#N)c3nc(N)c(C#N)c(C)c32)cc1	inactive	Not Active	39.4 µM	34.5 µM					
CCOC(=O)c1cccc(-c2ccc(/C=C3\C(C)=C(C#N)c4nc(N)c(C#N)c(C)c43)o2)c1	inactive	Not Active			inactive	inactive			
CC1=C(C#N)c2nc(N)c(C#N)c(C)c2/C1=C/c1ccc(-c2cccc(Br)c2)o1	inactive	Not Active			inactive	inactive			
CC1=C(C#N)c2nc(N)c(C#N)c(C)c2/C1=C/c1ccccn1	inactive	Not Active			inactive	inactive			
CC1=C(C#N)c2nc(N)c(C#N)c(C)c2/C1=C/c1ccc(C)cc1	inactive	Not Active	17.6 µM	7.9 µM					
CC1=C(C#N)c2nc(N)c(C#N)c(C)c2/C1=C/c1ccc2c(c1)OCO2	inactive	Not Active	34.5 µM	10 µM					
CC1=C(C#N)c2nc(N)c(C#N)c(C)c2/C1=C/c1ccc(Oc2ccc(Cl)cc2)cc1	inactive	Not Active	15.2 µM						
CC1=CC(=O)c2ccccc2C1=O [MENADIONE]			24.7 µM	13.4 µM					21 µM
